PubChem BioAssay
The source made the active and inactive calls. Unless noted, no stated cut-off is given here; in the data, active means inhibition above about 30%; inactive means the rest.

Columns and labels:
[1] = SK-BR-3 cell growth inhibitors, pilot screen, 24 h, human (AID 572;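 active means viability at or below 10% of carrier control in both of two separate runs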;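 further: compound exposure lasted between 18 and 24 h rather than exactly 24 h; 100% = carrier-treated control wells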); settings: SK-BR-3 viability, CellTiter-Glo luminescence, at 10 µM, stronger effect = lower value
[2] = HUVEC growth inhibition – cell-based, human, primary screen (AID 575;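 active means viability at or below 30% in both replicate assays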;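 further: 100% = median of untreated cell wells with 0.1% DMSO on each plate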); settings: HUVEC proliferation, CellTiter-Glo luminescence, 72 h; at 10 µM; stronger effect = lower value
In short: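 Assay system: Primary human umbilical vein endothelial cells | Quantity: 1250 cells per well | Medium: Supplemented EBM, 2% fetal bovine serum | Detection: CellTiter-Glo luminescence measuring cellular ATP | Read-out: % viability vs DMSO wells | Plate: Collagen-coated 384-well format | Times: 72 h exposure, 37 °C, 5% CO2, 30 min RT equilibration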

[3] = growth inhibitors of H69AR lung tumor, primary screen, human, duplicate replicates (AID 580;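 active means viability at or under a set limit in both replicates, limit being median viability minus 3 SD, cut at about 48% in these data, passing the limit was not always enough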;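 further: 100% = mean luminescence of untreated wells and 0% = no signal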); settings: H69AR lung tumor cells viability, ATP luminescence, 72 h; at 10 µM; stronger effect = lower value
[4] = reversal of MRP1-mediated doxorubicin resistance, pilot screen, H69AR cells, doxorubicin co-treatment (AID 601;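 active means viability loss from added drug above about 55%, and viability with drug at most 40%, in both replicates, limit read from the data, passing the limit was not always enough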); settings: CellTiter-Glo, 72 h, at 10 µM; for differential viability (reversal): stronger effect = higher value
[5] = 384-well plate pilot, post-Golgi transport modulator project, inhibition of yeast transport mutant growth (AID 636; in the data active means inhibition above about 31%); settings: absorbance 615 nm, about 18 h, stronger effect = higher value
[6] = growth suppression of yeast trafficking mutant, preliminary HTS, modulators of trafficking downstream of Golgi apparatus project, 1536-format plate, OD 615 nm (AID 637); settings: yeast transport mutant growth, absorbance 615 nm, 18 h; stronger effect = higher value
[7] = H69AR cells + 2 uM doxorubicin, measured here: viability with 2 uM doxorubicin, stronger effect = lower value
[8] = H69AR cells, compound alone cytotoxicity

| SMILES | viability [1] | viability [2] | viability [3] | differential viability (reversal) ([4]; H69AR cells + 2 uM doxorubicin) | viability [4, 7] | viability [4, 8] | inhibition [5] | inhibition [6] |
| --- | --- | --- | --- | --- | --- | --- | --- | --- |
| CCN=C1SC(CC(=O)Nc2ccccc2OCC)C(=O)N1CC (configuration not stated) | 96% (inactive) | 94.3% (inactive) | 94.5% (inactive) | 8.11% (inactive) | 86.4% | 94.5% | -2.05% (inactive) | -2.74% (inactive) |
| CC(C)OC(=O)CSc1nnc(-c2cccnc2)n1Cc1ccccc1 | 86% (inactive) | 105% (inactive) | 89.9% (inactive) | 9.68% (inactive) | 80.2% | 89.9% | -5.81% (inactive) | 0.18% (inactive) |
| CC1(C)C2CCC1(C)C(OC(=O)CSc1nc(N)cc(=O)[nH]1)C2 (configuration not stated) | 104% (inactive) | 94.2% (inactive) | 92.8% (inactive) | 6.73% (inactive) | 86.1% | 92.8% | -2.53% (inactive) | -6.91% (inactive) |
| c1ccc(Cn2nnnc2CN2CCCC2)cc1 | 112% (inactive) | 101% (inactive) | 99.4% (inactive) | 2.88% (inactive) | 96.5% | 99.4% | -6.3% (inactive) | 0.48% (inactive) |
| C=CCN1C(=O)CS/C1=N/c1nccs1 | 65% (inactive) | 96.5% (inactive) | 98.4% (inactive) | 1.4% (inactive) | 97% | 98.4% | -8.9% (inactive) | -1.13% (inactive) |
| COc1cccc(OCC(=O)Nc2ccccc2C(N)=O)c1 | 110% (inactive) | 99.9% (inactive) | 97% (inactive) | 13.1% (inactive) | 83.9% | 97% | -1.51% (inactive) | 1.13% (inactive) |
| Cc1cccc(NC(=O)CSc2nnc(-c3ccccc3C)o2)c1 | 87% (inactive) | 107% (inactive) | 75.4% (inactive) | 3.35% (inactive) | 72% | 75.4% | -5.95% (inactive) | -7.27% (inactive) |
| CC(=O)Nc1ccc(S(=O)(=O)CCC#N)cc1 | 109% (inactive) | 89.4% (inactive) | 91.7% (inactive) | -6.28% (inactive) | 98% | 91.7% | -1.17% (inactive) | 5.41% (inactive) |
| Cc1nc(C)n(C(C)CC(=O)O)n1 (configuration not stated) | 103% (inactive) | 127% (inactive) | 103% (inactive) | 5.71% (inactive) | 97.2% | 103% | -4% (inactive) | 1.27% (inactive) |
| CCc1noc(C)c1C(=O)NCCc1ccc(OC)c(OC)c1 | 87% (inactive) | 104% (inactive) | 104% (inactive) | 16.7% (inactive) | 87% | 104% | -8.49% (inactive) | 2.58% (inactive) |
| CCCCn1nnnc1NCc1cccs1 | 98% (inactive) | 97% (inactive) | 99.2% (inactive) | 14.4% (inactive) | 84.8% | 99.2% | -6.49% (inactive) | -0.33% (inactive) |
| CSc1c(CC(=O)NCCO)n(C)c2ccccc12 | 108% (inactive) | 111% (inactive) | 102% (inactive) | 9.3% (inactive) | 93.1% | 102% | -4.13% (inactive) | 0.91% (inactive) |
| CC1CN(C(=O)CSc2ncnc3sccc23)CC(C)O1 (configuration not stated) | 80% (inactive) | 103% (inactive) | 99.6% (inactive) | -2.15% (inactive) | 102% | 99.6% | -5.75% (inactive) | 0% (inactive) |
| COc1ccc(S(=O)(=O)N2CCN(S(=O)(=O)c3ccc4c(c3)OCCO4)CC2)cc1C | 101% (inactive) | 109% (inactive) | 88.2% (inactive) | 17.5% (inactive) | 70.7% | 88.2% | -5.33% (inactive) | 1.09% (inactive) |
| Cc1cc(Br)c(S(=O)(=O)n2nnc3ccccc32)cc1C | 107% (inactive) | 101% (inactive) | 81.8% (inactive) | -4.02% (inactive) | 85.8% | 81.8% | -8.22% (inactive) | 5.09% (inactive) |
| CCCCN1C(=O)C2C(C(=O)Nc3cccc(OC)c3)C3C=CC2(O3)C1C(=O)NC1CCCCC1C (configuration not stated) | 101% (inactive) | 82.7% (inactive) | 82.1% (inactive) | 3.86% (inactive) | 78.2% | 82.1% | -2.86% (inactive) | -3.11% (inactive) |
| CCCCCc1c(C)nc(SCC(=O)O)[nH]c1=O | 108% (inactive) | 108% (inactive) | 111% (inactive) | 14% (inactive) | 97.1% | 111% | 1.23% (inactive) | -3.39% (inactive) |
| O=C(O)c1ccc(COc2ccc(Cl)cc2)o1 | 92% (inactive) | 84.7% (inactive) | 98.1% (inactive) | 9.97% (inactive) | 88.1% | 98.1% | -0.26% (inactive) | -2.13% (inactive) |
| CCOC(=O)c1cc(CC)sc1NC(=O)COC | 104% (inactive) | 89.4% (inactive) | 88.8% (inactive) | 2.66% (inactive) | 86.2% | 88.8% | -7.07% (inactive) | 0.18% (inactive) |
